Where a name gives a salt, the structure may show the parent alone.
Key:
[1] = Cytotoxicity against human prostate cancer cells after 48 hrs; assay type: functional; conditions: Cancer cell lines
Method in brief: (§1)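 NCI 60-cell panel (subpanels include leukemia and prostate). […] Percent growth relative to untreated control; some repeats averaged over two experiments.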

[2] = Cytotoxicity against human CNS cancer cells after 48 hrs; assay type: functional; conditions: Cancer cell lines
Method in brief: (§2)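 NCI 60-cell panel subpanel lines; compounds first screened at a single 10−5 M, then those passing threshold tested in five-concentration assay over 10−9 to 10−4 M (some to 10−3 M), 48 h exposure. Growth relative to untreated control measured as cell protein; GI50, TGI and LC50 derived; some values are means of two experiments.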

[3] = Inhibition of bovine brain tubulin assembly after 20 mins; set-up: species or system Bos taurus
[4] = Cytotoxicity against human breast cancer cells after 48 hrs; assay type: functional; conditions: Cancer cell lines; method in brief: as §2
[5] = Cytotoxicity against human renal cancer cells after 48 hrs; assay type: functional; conditions: Cancer cell lines; for CC50: read-out: LC50 (the source's name); method in brief: as §2
[6] = Cytotoxicity against human ovarian cancer cells after 48 hrs; assay type: functional; conditions: Cancer cell lines; method in brief: as §2
[7] = Cytotoxicity against human melanoma cells after 48 hrs; assay type: functional; conditions: Melanoma cell; for CC50: read-out: LC50 (the source's name); method in brief: as §2
Bos taurus = species: Bos taurus; experiment: Displacement of [3H]colchicine from bovine brain tubulin at 5 uM after 10 mins
[8] = Cytotoxicity against human COLON cells after 48 hrs; assay type: functional; method in brief: as §2
[9] = Cytotoxicity against human leukemia cells after 48 hrs; assay type: functional; conditions: Leukemia cell; method in brief: as §1
NSCLC = experiment: Cytotoxicity against human NSCLC cells after 48 hrs; assay type: functional; method in brief: as §2

Row | Compound | GI50 [1] [µM] | TGI [1] [µM] | GI50 [2] [µM] | IC50 [3] [µM] | GI50 [4] [µM] | TGI [4] [µM] | GI50 [5] [µM] | TGI [5] [µM] | GI50 [6] [µM] | TGI [6] [µM] | GI50 [7] [µM] | TGI [7] [µM] | CC50 [7] [µM] | GI50 [8] [µM] | TGI [8] [µM] | GI50 [9] [µM] | TGI [9] [µM] | GI50 (NSCLC) [µM] | TGI (NSCLC) [µM] | TGI [2] [µM] | also measured
1 | Cc1nn2c(/C=C3/C(=O)Nc4c3ccc3ccccc43)c(C)nc2s1 | 0.38 | 5.13 | 0.39 | 16 | 0.3 | 6.31 | 0.83 | 10.5 | 0.91 | 11.8 | 0.68 | 17 | 70.8 | 0.35 | 6.61 | 0.17 | 3.31 | 0.87 | 15.5 |  | LC50 (concentration killing 50% of cells) [1]: 15.1 µM; LC50 [2]: 46.8 µM; LC50 [4]: 75.9 µM; CC50 [5]: 56.2 µM; LC50 (concentration killing 50% of starting cells) [6]: 56.2 µM; inhibition (Bos taurus): 45%; LC50 (concentration giving 50% net cell kill) [8]: 49 µM; LC50 (concentration killing 50% of cells) [9]: 66.1 µM; LC50 (NSCLC): 74.1 µM
2 | O=C1Nc2cc(Cl)ccc2C1=Cc1c(-c2ccccn2)nc2sccn12 (mixture of isomers) | 0.15 | 31.6 | 0.17 | 9.3 | 0.21 | 12.6 | 0.25 | 15.8 | 0.27 | 11.5 | 0.12 | 15.1 | 38.9 | 0.11 | 21.9 | 0.06 | 4.57 | 0.33 | 28.8 | 6.03 | LC50 [2]: 38 µM; LC50 [4]: 46.8 µM; CC50 [5]: 42.7 µM; LC50 (concentration killing 50% of starting cells) [6]: 36.3 µM; inhibition (Bos taurus): 48%; LC50 (concentration giving 50% net cell kill) [8]: 46.8 µM; LC50 (NSCLC): 49 µM
3 | COc1nc2sccn2c1/C=C1/C(=O)Nc2cc(Cl)ccc21 | 0.39 | 69.2 | 0.35 | 13 | 0.54 | 58.9 | 0.62 | 49 | 0.65 | 21.4 | 0.21 | 34.7 | 93.3 | 0.33 | 22.4 | 0.14 | 5.37 | 1.29 | 79.4 | 16.2 | LC50 [2]: 75.9 µM; CC50 [5]: 85.1 µM; LC50 (concentration killing 50% of starting cells) [6]: 89.1 µM; inhibition (Bos taurus): 53%; LC50 (concentration giving 50% net cell kill) [8]: 79.4 µM
4 | O=C1Nc2ccc(Cl)cc2C1=Cc1c(-c2ccccn2)nc2sccn12 (mixture of isomers) | 1.26 | 19.1 | 0.71 | > 20 | 0.45 | 7.76 | 1.15 | 10.5 | 1.62 | 17.4 | 0.68 | 11.8 | 51.3 | 0.52 | 10.5 | 0.28 | 7.08 | 1.78 | 18.2 | 22.4 | LC50 (concentration killing 50% of cells) [1]: 47.9 µM; LC50 [2]: 66.1 µM; LC50 [4]: 42.7 µM; CC50 [5]: 43.6 µM; LC50 (concentration killing 50% of starting cells) [6]: 50.1 µM; inhibition (Bos taurus): 13%; LC50 (concentration giving 50% net cell kill) [8]: 33.9 µM; LC50 (concentration killing 50% of cells) [9]: 69.2 µM; LC50 (NSCLC): 58.9 µM
5 | CC[C@]1(O)C[C@H]2CN(CCc3c([nH]c4ccccc34)[C@@](C(=O)OC)(c3cc4c(cc3OC)N(C=O)[C@H]3[C@@](O)(C(=O)OC)[C@H](OC(C)=O)[C@]5(CC)C=CCN6CC[C@]43[C@@H]65)C2)C1 [VINCRISTINE SULFATE] | 0.13 |  | 0.13 |  | 0.32 |  | 0.32 |  | 0.32 |  | 0.16 |  |  | 0.1 | 3.98 | 0.1 |  | 0.25 |  |  | 
6 | COc1nc2sccn2c1/C=C1/C(=O)N(C)c2ccccc21 | 21.4 |  | 11 |  | 2.19 | 60.3 | 15.8 | 85.1 | 6.46 |  | 8.71 | 77.6 |  | 2.24 | 60.3 | 3.89 | 43.6 | 7.94 | 95.5 | 77.6 | 
7 | COc1nc2sccn2c1/C=C1/C(=O)Nc2ccccc21 | 0.55 | 29.5 | 0.25 | 3.7 | 0.28 | 13.2 | 0.54 | 38.9 | 0.44 | 20.4 | 0.47 | 40.7 | 95.5 | 0.29 | 13.8 | 0.5 | 21.4 | 0.43 | 51.3 | 7.94 | LC50 [2]: 50.1 µM; LC50 [4]: 91.2 µM; inhibition (Bos taurus): 48%; LC50 (concentration giving 50% net cell kill) [8]: 89.1 µM; LC50 (concentration killing 50% of cells) [9]: 60.3 µM; LC50 (NSCLC): 93.3 µM
8 | COc1ccc2c(c1)/C(=C\c1c(-c3ccc(C)cc3)nc3sc(C)cn13)C(=O)N2C | 5.37 |  | 39.8 |  | 12.9 | 72.4 | 4.79 | 70.8 | 56.2 |  | 52.5 |  |  | 6.03 | 33.1 | 4.37 | 56.2 | 14.8 | 85.1 |  | 
9 | COc1cc(-c2nc3sc(C)cn3c2/C=C2/C(=O)Nc3ccccc32)c(Br)c(OC)c1OC | 30.2 | 85.1 | 23.4 |  | 19.1 | 63.1 | 30.9 | 75.9 | 39.8 | 85.1 | 29.5 | 85.1 |  | 26.3 | 75.9 | 36.3 |  | 32.4 | 89.1 | 55 | 
10 | COc1nc2sccn2c1/C=C1/C(=O)Nc2ccc(Cl)cc21 | 3.98 | 81.3 | 3.31 |  | 2.45 | 74.1 | 3.31 | 58.9 | 3.47 | 46.8 | 3.72 | 40.7 |  | 1.41 | 64.6 | 1.32 | 26.3 | 4.27 | 89.1 | 40.7 | 
11 | COc1ccc2c(c1)C(=Cc1c(OC)nc3sccn13)C(=O)N2C (mixture of isomers) | 0.55 |  | 0.38 | 3.8 | 0.49 | 49 | 0.71 | 53.7 | 0.63 | 31.6 | 0.79 | 72.4 | 91.2 | 0.35 | 24 | 0.16 |  | 1.02 | 58.9 | 18.6 | inhibition (Bos taurus): 45%; LC50 (concentration giving 50% net cell kill) [8]: 87.1 µM; LC50 (concentration killing 50% of cells) [9]: 79.4 µM
